VIM-2 inh: blocks Pseudomonas aeruginosa VIM-2 metallo-beta-lactamase; inhibition, % at 5.6 µM; AID 1527; purified VIM-2, nitrocefin hydrolysis, epi-absorbance fluorescence; 290,000 tested, 0.89% active;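 active = inhibition above the mean of all tested compounds plus 3 SD, cutoff set per screening run, cut at about 7.5% in these data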;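 also: red hydrolysis product quenches plate fluorescence so inhibitors raise well fluorescence; 0% = enzyme with DMSO and 100% = DMSO without enzyme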
PAFAH2 FP inh: inhibitors of human PAFAH2; Q99487; 340,000 tested, 0.99% active; recombinant PAFAH2, FP-rhodamine activity probe, fluorescence polarization; inhibition, % at 3.39 µM;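 active = inhibition above the mean over all tested compounds plus 3 SD, cut at about 30% in these data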;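 also: inhibitors block probe labeling of enzyme so polarization drops; 0% = enzyme with DMSO and 100% = wells lacking PAFAH2 protein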
PAFAH1B2 FP inh: inhibitors of human PAFAH1B2; 340,000 tested, 1.2% active; inhibition, % at 3.39 µM; P68402; recombinant PAFAH1B2, FP-rhodamine activity probe, fluorescence polarization;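 active = inhibition above the mean of all tested compounds plus 3 SD, cut at about 24% in these data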;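 also: 0% = enzyme with DMSO and 100% = wells lacking PAFAH1B2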
PAFAH1B3 FP inh: PAFAH1B3 (human) inhibition; recombinant PAFAH1B3, FP-rhodamine probe, fluorescence polarization; inhibition, % at 3.39 µM; 340,000 tested, 0.28% active; AID 492972;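 active = inhibition above the screen-wide average of all tested compounds plus 3 SD, cut at about 25% in these data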;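 also: 0% = enzyme with DMSO only and 100% = wells lacking PAFAH1B3 protein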
IMP-1 inh: blocks Pseudomonas aeruginosa IMP-1 metallo-beta-lactamase | 290,000 tested, 0.45% active | inhibition, % at 5.6 µM | purified IMP-1, nitrocefin hydrolysis, epi-absorbance fluorescence;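 active = inhibition above the mean plus 3 SD of all compounds in the same screening run, cut at about 4.5% in these data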;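 also: 0% = IMP-1 with DMSO and 100% = DMSO wells lacking enzyme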
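System: purified recombinant IMP-1 beta-lactamase. Medium: Zinc- and detergent-supplemented HEPES buffer, pH 7.1. Compound: one 5.6 µM dose […]. Schedule: 15 min preincubation plus 25 min reaction at 25 °C. Technique: Epi-absorbance fluorescence, 480 nm excitation, 530 nm emission.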
pPAFAH inh: inhibitors of human plasma PAF acetylhydrolase (pPAFAH); Q13093; recombinant pPAFAH, FP-rhodamine probe fluorescence polarization; inhibition, % at 3.39 µM; 330,000 tested, 1.5% active;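 active = inhibition above the mean inhibition across the screen plus 3 SD, cut at about 25% in these data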;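 also: inhibitors block binding of the rhodamine activity-based probe so polarization drops; 0% = enzyme with DMSO and 100% = wells lacking pPAFAH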
Target sequence (Q13093 whole entry, looked up): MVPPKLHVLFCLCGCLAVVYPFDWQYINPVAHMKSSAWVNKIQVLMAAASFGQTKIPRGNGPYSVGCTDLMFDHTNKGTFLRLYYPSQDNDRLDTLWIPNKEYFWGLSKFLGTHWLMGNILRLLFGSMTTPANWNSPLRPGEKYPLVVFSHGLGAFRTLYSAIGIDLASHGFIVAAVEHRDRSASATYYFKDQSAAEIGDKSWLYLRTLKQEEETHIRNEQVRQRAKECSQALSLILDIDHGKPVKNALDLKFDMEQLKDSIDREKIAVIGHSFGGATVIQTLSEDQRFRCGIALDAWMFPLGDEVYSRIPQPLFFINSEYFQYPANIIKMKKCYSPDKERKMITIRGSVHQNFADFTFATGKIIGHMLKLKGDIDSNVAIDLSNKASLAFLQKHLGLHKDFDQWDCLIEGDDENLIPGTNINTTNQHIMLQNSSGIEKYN
An asterisk follows results filed as active; · = no result shown; + = active, no number. Shown are actives, neighbours in structure and some others; about 3.6% of the full set was active somewhere.

SMILES | VIM-2 inh | PAFAH2 FP inh | PAFAH1B2 FP inh | PAFAH1B3 FP inh | IMP-1 inh | pPAFAH inh
COc1ccc(NC(=O)CN2CCCC2c2cccs2)cc1S(=O)(=O)N1CCCCC1 (configuration not stated) | · | 1.8 | 4.8 | 2.5 | · | 1.0
Cn1c(SCC(=O)N=Nc2c(O)[nH]c3ccccc23)nc2ccccc21 | -0.4 | · | · | · | -3.5 | 3.9
Cc1ccc(/C=C2\SC(N3CCCC3)=NC2=O)cc1 | 1.5 | · | · | · | -1.6 | 1.7
COc1ccc(N2CCN(c3ccc(S(=O)(=O)N(C(C)C)C(C)C)cn3)CC2)cc1 | -0.3 | -3.6 | 4.2 | 4.6 | -1.4 | 0.8
O=[N+]([O-])c1cc(Br)c(O)c(C=Nc2ccc(N3CCOCC3)cc2)c1 | -1.9 | -0.9 | 4.6 | 0.1 | 2.1 | 33.5*
CC(=O)c1cccc(Nc2c3c(nc4ccccc24)CCC3)c1 | 10.2* | 4.5 | 3.8 | 7.5 | -1.0 | -0.2
CC(C)c1ccc(NS(=O)(=O)c2ccc(N3C(=O)CCC3=O)cc2)cc1 | -0.5 | 5.2 | 8.5 | -1.5 | -1.2 | 29.2*
C/C(=N\NS(=O)(=O)c1ccccc1)c1cccc(NC(=O)c2cccc(Cl)c2)c1 | -2.7 | -0.3 | -2.4 | 8.9 | -3.4 | 24.9*
Cc1c(C(=O)N2CCOCC2)c(S(=O)(=O)Nc2ccc(C(C)C)cc2)c(C)n1C | -3.1 | -17.0 | 1.5 | 8.1 | -2.5 | 3.6
CCOCCCn1c(=O)c2ccccc2n2c(=S)[nH]nc12 | -0.8 | -1.2 | 6.8 | 7.3 | 0.6 | -4.3
Cc1c(CC(=O)O)c(=O)oc2c(C)c(OCc3ccc(F)cc3Cl)ccc12 | -1.9 | 2.9 | 7.4 | 6.4 | 20.4* | 1.1
C[C@H](CO)N1C[C@H](C)[C@@H](CN(C)C(=O)Nc2ccc(C(F)(F)F)cc2)Oc2c(NS(=O)(=O)c3cccs3)cccc2C1=O | · | 2.3 | 25.1* | 1.7 | · | 11.9
COC(=O)C1=C(C)N(c2ccc(OC)cc2)C(C)=C(C(=O)OC)C1c1ccc(OC)cc1 | -2.4 | · | · | · | 38.0* | 6.2
Cc1cc2c(=O)n(C)c(SCC(=O)Nc3cccc(F)c3)nc2s1 | 0.3 | 1.9 | 10.0 | 11.4 | -4.3 | 4.8
Cc1cccc(C)c1NC(=S)NCCSc1ccc(Cl)cc1 | -3.7 | 10.5 | 25.2* | -4.7 | -2.8 | 1.2
CCOC(=O)Cc1csc(NC(=O)c2sc3nc4ccc(CC)cc4cc3c2N)n1 | -3.3 | -5.5 | 0.1 | -0.5 | -2.7 | 33.6*
CS(=O)(=O)Cc1ccc(C(=O)Nc2cccc(-c3nc4ccccc4[nH]3)c2)cc1 | -4.2 | -32.6 | -7.4 | -20.2 | -3.9 | -10.4
O=C1CCN(Cc2ccco2)C(=S)N1 | · | -2.8 | -0.6 | 3.8 | · | ·
O=C(COC(=O)CSc1ccc([N+](=O)[O-])cc1)NCCCc1ccccc1 | -1.1 | 0.2 | 29.9* | 1.8 | -1.6 | 20.0
O=S(=O)(Nc1nc(-c2ccccc2)cs1)c1cc(Cl)ccc1Cl | 1.9 | 21.2 | -3.3 | -6.5 | -0.9 | 28.0*
Cc1ccc(S(=O)(=O)NCCCCC(NC(=O)OC(C)(C)C)C(=O)O)cc1 (configuration not stated) (tested in a mixture with another compound) | 0.7 | -1.6 | 4.6 | -0.3 | 0.6 | 2.6
Cc1c(C(=O)N2CCOCC2)cc(C(C)(C)C)n1-c1ccccc1 | -1.9 | 5.7 | 51.1* | 6.7 | -0.6 | -2.8
CC1CCN(S(=O)(=O)c2ccc(Br)s2)CC1 | -1.8 | -7.2 | 28.7* | -0.6 | -2.8 | -1.4
O=C(CSc1n[nH]c(-c2ccccn2)n1)Nc1ccccc1F | 9.6* | -3.2 | 6.6 | 2.4 | -3.6 | 4.7
C=CCn1c(SCCN2CCCC2)nc2c([nH]c3ccccc32)c1=O | 10.3* | 2.4 | 5.4 | 2.1 | 0.2 | -2.6
O=C1N(O)C2(C=CCCC2)/C(=N\O)C12CCCCC2 (configuration not stated) | 10.4* | -3.2 | 6.1 | 7.3 | 1.4 | -6.6
Cc1ccccc1NS(=O)(=O)c1cccc(C(=O)Nc2cccc(C(=O)O)c2)c1 | -0.7 | 1.5 | 4.1 | 1.4 | -2.9 | 27.3*
O=C(NCc1ccco1)c1c2c(nc3ccccc13)CCC2 | -4.2 | 14.9 | 4.2 | 6.3 | -2.1 | 26.9*
CS(=O)(=O)N(CC(=O)Nc1cccc(Br)c1)Cc1ccccc1 | -2.8 | -1.2 | 0.1 | 3.9 | -4.5 | ·
